Here are results for 10 compounds from ChEMBL document CHEMBL4680287, “Ibrexafungerp: An orally active β-1,3-glucan synthesis inhibitor” (Bioorg Med Chem Lett, 2021).

Converted amounts (≈) assume the structure as drawn. Some results are limits rather than exact numbers.

By MIC is commonly meant the lowest concentration found to suppress growth. Broadly, the IC50 is the concentration that gives 50% inhibition. The bioavailability is the share of a dose that reaches the circulation, judged against a reference dose that is usually intravenous. Low readings indicate poor availability, high ones good availability.

Data set [1] has as its system Candida albicans. Description: Antifungal activity against Candida albicans MY1055 assessed as fungal growth inhibition measured after 24 hrs by liquid microdilution method. It is filed as functional. Put shortly:
(§1)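 Broth microdilution per CLSI protocols in RPMI medium. Read-out is the MIC, the lowest concentration completely inhibiting fungal growth. Run without serum and with added serum.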
(In general: Dilution methods test growth across graded concentrations, often in twofold steps.)

Data set [2] concerns Aspergillus fumigatus. Description: Antifungal activity against Aspergillus fumigatus MF5668 assessed inhibition of fungal growth by measuring morphological changes measured after 24 hrs by microscopy. In kind it is functional. To be noted: read-out: MEC. Put shortly:
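Microdilution per CLSI protocols in RPMI medium. Read-out is the minimum effective concentration (MEC). Run without serum and with 50% human serum.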

The subject of data set [3] is Candida albicans. As to the kind of experiment: Antifungal activity against Candida albicans MY1055 infected in DBA/2 mouse model of disseminated candidiasis assessed as reduction in fungal burden in kidney by measuring log change in colony forming units at 12.5 mg/kg, po bid for 7 days by TOKA. It is filed as functional. To be noted: time 7 day. Put shortly:
(§2)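 Murine disseminated candidiasis model (TOKA) in mice challenged with C. albicans MY1055 at 2.44 x 10^4 CFU/mouse. Dosed PO, or IP where stated. Kidneys collected aseptically 7 days after challenge and CFUs/g counted. Change in log CFU/g is relative to sham-treated controls; significance by two-tailed t test. Clearance is the percentage of kidneys below the detection limit.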

Data set [4] has as its system Candida albicans. As to the kind of experiment: Antifungal activity against Candida albicans MY1055 assessed as fungal growth inhibition measured after 24 hrs in presence of 50% mouse serum by liquid microdilution method. In kind it is functional. Put shortly: as §1
Data set [5] can be described thus: Inhibition of beta-1,3-glucan synthase in Candida albicans MY1055 microsomal membrane assessed as inhibition of TCA-insoluble material formation using UDP-[3H]-glucose as substrate incubated for 2 hrs in presence of GTP by radioactivity-based assay. In kind it is microsomes, Microsome. Put shortly:
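GS IC50 measured using Candida albicans MY1055 microsomal membrane fragments as the enzyme source.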

Data set [6] relates to Candida albicans. As to the kind of experiment: Antifungal activity against Candida albicans MY1055 infected in DBA/2 mouse model of disseminated candidiasis assessed as reduction in fungal burden in kidney by measuring log change in colony forming units at 12.5 mg/kg, ip bid for 7 days by TOKA. In kind it is functional. To be noted: time 7 day. The gist of the method:
as §2

The nature of data set [7]: Dose normalized AUC in po dosed mouse. In kind it is ADME, organism-based. To be noted: in vivo.
In data set [8] the test system is Candida albicans. Description: Antifungal activity against Candida albicans MY1055 infected in DBA/2 mouse model of disseminated candidiasis assessed as reduction in fungal burden in kidney by measuring log change in colony forming units at 25 mg/kg, po bid for 7 days by TOKA. To be noted: time 7 day. In kind it is functional. The gist of the method: as §2
Data set [9] can be described thus: Oral bioavailability in mouse. It is filed as ADME, organism-based. The note with it: in vivo. Put shortly:
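Oral bioavailability calculated as oral AUC normalized to the IV dose, divided by the IV AUC.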

The subject of data set [10] is Candida albicans. As to the kind of experiment: Antifungal activity against Candida albicans MY1055 infected in DBA/2 mouse model of disseminated candidiasis assessed as reduction in fungal burden in kidney by measuring log change in colony forming units at 6.25 mg/kg, po bid for 7 days by TOKA. It is filed as functional. The note with it: time 7 day. Put shortly:
as §2

In the case of `CC(C)[C@@H](C)[C@@]1(C)CC[C@]2(C)[C@H]3CC[C@@H]4[C@@]5(COC[C@@]4(C)[C@@H](OCC(C)(C)N)[C@H](n4ncnc4-c4ccncc4)C5)C3=CC[C@@]2(C)[C@@H]1C(=O)O`, the minimum inhibitory concentration (MIC) in data set [1] is 0.015 µg/mL (≈ 0.0218 µM); in data set [4], 0.5 µg/mL. Further, the minimal effective concentration in [2] was less than 0.03 µg/mL. For the same compound, the Activity in [3] is listed as -1.1 deltalog10CFU; in [6], -4.2 deltalog10CFU. In addition, in data set [5], the IC50 was 1 ng/mL.
`CN[C@@](C)(CO[C@H]1[C@H](n2ncnc2-c2ccncc2)C[C@@]23COC[C@]1(C)[C@@H]2CC[C@H]1C3=CC[C@@]2(C)[C@H](C(=O)O)[C@@](C)([C@H](C)C(C)C)CC[C@]12C)C(C)C`: the MIC came to 0.06 µg/mL (≈ 0.0822 µM) in [1] and 0.5 µg/mL in data set [4]. Also, in data set [2], the minimal effective concentration is less than 0.03 µg/mL. Further, the AUC/dose in [7] came to 0.83 µM·kg·h/mg. The Activity is -3.1 deltalog10CFU in data set [3], -3.7 deltalog10CFU in data set [8] and -0.9 deltalog10CFU in [10]. In [5], the IC50 came to 1 ng/mL. For the same compound, the bioavailability in data set [9] came to 29%.
`CC(C)[C@@H](C)[C@@]1(C)CC[C@]2(C)[C@H]3CC[C@@H]4[C@@]5(COC[C@@]4(C)[C@@H](OC[C@@]4(N)CCOCC4(C)C)[C@H](n4ncnc4-c4ccncc4)C5)C3=CC[C@@]2(C)[C@@H]1C(=O)O`: the results for the MIC in data set [1] and in [4] were 0.06 µg/mL (≈ 0.0791 µM) and 1 µg/mL, respectively. Further, the minimal effective concentration in [2] was 0.004 µg/mL. The compound also returned an AUC/dose in data set [7] of 0.35 µM·kg·h/mg. Further, the Activity in data set [3] is -2.2 deltalog10CFU; in data set [8], -3.2 deltalog10CFU; in [10], -0.9 deltalog10CFU. Besides, in data set [5], the IC50 came to 4 ng/mL. Further, the bioavailability in [9] was determined as 25%.
As for `CC(C)[C@@H](C)[C@@]1(C)CC[C@]2(C)[C@H]3CC[C@@H]4[C@@]5(COC[C@@]4(C)[C@@H](OC[C@](C)(N)C(C)C)[C@H](n4ncnc4-c4cncnc4)C5)C3=CC[C@@]2(C)[C@@H]1C(=O)O`, the figures for the MIC in data set [1] and in data set [4] were 0.06 µg/mL (≈ 0.0837 µM) and 1 µg/mL, respectively. Also, the minimal effective concentration in [2] is less than 0.03 µg/mL. Also, the AUC/dose in data set [7] was 0.33 µM·kg·h/mg. Moreover, the values for the Activity in [3], in data set [8] and in [10] were -3 deltalog10CFU, -3 deltalog10CFU and -2.1 deltalog10CFU, respectively. Moreover, the IC50 in [5] is 6 ng/mL. Also, in data set [9], the bioavailability was determined as 26%.
Consider `CC(C)[C@@H](C)[C@@]1(C)CC[C@]2(C)[C@H]3CC[C@@H]4[C@@]5(COC[C@@]4(C)[C@@H](OC[C@](C)(N)C(C)C)[C@H](n4ncnc4-c4ccncc4F)C5)C3=CC[C@@]2(C)[C@@H]1C(=O)O`, for which the results for the MIC in data set [1] and in data set [4] were 0.015 µg/mL (≈ 0.0204 µM) and 1 µg/mL, respectively. Moreover, the minimal effective concentration in data set [2] is 0.008 µg/mL. In addition, the AUC/dose in data set [7] worked out at 0.34 µM·kg·h/mg. Besides, the values for the Activity in data set [3], in data set [8] and in data set [10] were -2.5 deltalog10CFU, -4.2 deltalog10CFU and -2.6 deltalog10CFU, respectively. In data set [5], the IC50 was determined as 1 ng/mL. The bioavailability in [9] is 26%.
Turning to `CC(C)[C@@H](C)[C@@]1(C)CC[C@]2(C)[C@H]3CC[C@@H]4[C@@]5(COC[C@@]4(C)[C@@H](OC[C@](C)(N)C4(C)CC4)[C@H](n4ncnc4-c4ccncc4)C5)C3=CC[C@@]2(C)[C@@H]1C(=O)O`, the figures for the MIC in data set [1] and in data set [4] were less than 0.03 µg/mL and 0.5 µg/mL, respectively. Moreover, in data set [2], the minimal effective concentration is less than 0.03 µg/mL. Moreover, the AUC/dose in [7] came out at 0.65 µM·kg·h/mg. Also, the Activity in [3] was -2.6 deltalog10CFU; in data set [8], -4.3 deltalog10CFU; in data set [10], -1.5 deltalog10CFU. Also, the half-maximal inhibitory concentration (IC50) in data set [5] worked out at 2 ng/mL. In [9], this compound gave a bioavailability of 36%.
With `CC(C)[C@@H](C)[C@@]1(C)CC[C@]2(C)[C@H]3CC[C@@H]4[C@@]5(COC[C@@]4(C)[C@@H](OC[C@](C)(N)C(C)C)[C@H](n4ncnc4-c4ccnnc4)C5)C3=CC[C@@]2(C)[C@@H]1C(=O)O`, the figures for the minimal inhibitory concentration (MIC) in [1] and in [4] were 0.125 µg/mL (≈ 0.174 µM) and 1 µg/mL, respectively. The minimal effective concentration in data set [2] is less than 0.03 µg/mL. This compound returned an AUC/dose in data set [7] of 0.23 µM·kg·h/mg. Besides, the Activity in data set [3] is given as -1.2 deltalog10CFU; in data set [8], -2.6 deltalog10CFU; in data set [10], -1.2 deltalog10CFU. Besides, the IC50 in data set [5] was 2 ng/mL. Besides, the bioavailability in [9] stood at 29%.
On to `CC(C)[C@@H](C)[C@@]1(C)CC[C@]2(C)[C@H]3CC[C@@H]4[C@@]5(COC[C@@]4(C)[C@@H](OC[C@](C)(N)C(C)C)[C@H](n4ncnc4-c4cccnc4)C5)C3=CC[C@@]2(C)[C@@H]1C(=O)O`, for which the values for the MIC in data set [1] and in data set [4] were 0.06 µg/mL (≈ 0.0838 µM) and 1 µg/mL, respectively. Also, the minimal effective concentration in data set [2] is less than 0.03 µg/mL. In [7], this compound came in with an AUC/dose of 0.17 µM·kg·h/mg. In addition, the Activity is reported as -2.9 deltalog10CFU in [3], -3.1 deltalog10CFU in [8] and -1.4 deltalog10CFU in [10]. Further, in data set [5], the IC50 is 4 ng/mL. In addition, the bioavailability in data set [9] worked out at 11%.
With `CN[C@@](C)(CO[C@H]1[C@H](n2ncnc2-c2cccnc2)C[C@@]23COC[C@]1(C)[C@@H]2CC[C@H]1C3=CC[C@@]2(C)[C@H](C(=O)O)[C@@](C)([C@H](C)C(C)C)CC[C@]12C)C(C)C`, the MIC in [1] came to 0.25 µg/mL (≈ 0.342 µM); in [4] it was 1 µg/mL. The minimal effective concentration in data set [2] is less than 0.03 µg/mL. In addition, in data set [7], the AUC/dose came to 0.59 µM·kg·h/mg. Besides, the Activity is listed as -2.4 deltalog10CFU in data set [3], -3 deltalog10CFU in data set [8] and -1.1 deltalog10CFU in [10]. In [5], the IC50 came out at 5 ng/mL. Further, in [9], the bioavailability is 21%.
As for `CC(C)[C@@H](C)[C@@]1(C)CC[C@]2(C)[C@H]3CC[C@@H]4[C@@]5(COC[C@@]4(C)[C@@H](OC[C@](C)(N)C(C)C)[C@H](n4ncnc4-c4ccccc4)C5)C3=CC[C@@]2(C)[C@@H]1C(=O)O`, the MIC came to 0.25 µg/mL (≈ 0.35 µM) in data set [1] and 4 µg/mL in [4]. Besides, the minimal effective concentration in data set [2] was less than 0.03 µg/mL. The compound further registered an AUC/dose in [7] of 0.5 µM·kg·h/mg. Besides, the Activity is recorded as -1.7 deltalog10CFU in data set [3], -2.4 deltalog10CFU in data set [8] and -0.2 deltalog10CFU in data set [10]. Besides, in [5], the IC50 was 3 ng/mL. The same compound yielded a bioavailability in data set [9] of 28%.
